Test results published in ChEMBL document CHEMBL1145091, “Ring-expanded ("fat") nucleoside and nucleotide analogues exhibit potent in vitro activity against flaviviridae NTPases/helicases, including those of the West Nile virus, hepatitis C virus, and Japanese encephalitis virus” (J Med Chem, 2003).

What was measured:
[1] = system: Hepatitis C virus; test: Tested for inhibition against Helicase activity of hepatitis C virus (HCV) in presence of ATP adjusted to 105 uM and 4.7 pM of DNA substrate; format: functional, Hepacivirus hominis
Summary of the method: (§1)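 Unwinding of a 32P 5'-end-labelled partial duplex (26-mer released strand on 40-mer template; DNA or RNA as per line, 4.7 pM nucleotide base), using purified NTPase/helicase (2 pmol WNV from infected Vero E6 medium; 0.5 pmol HCV or 4 pmol JEV NS3 domain, or 0.2 pmol Suv3(Δ1–159), E. coli-expressed). ATP was set at each enzyme's ATPase Km: WNV 9.5 μM, HCV 105 μM, JEV 235 μM, Suv3 4.2 μM. The reaction ran in pH 7.5 Tris with 2 mM MgCl2 for 30 min at 30 °C.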

[2] = system: Japanese encephalitis virus; test: Tested for inhibition against Helicase activity of Japanese encephalitis virus (JEV) in presence of ATP adjusted to 235 uM and 4.7 pM of DNA substrate; format: functional; summary of the method: as §1
[3] = Tested for inhibition against Helicase activity of human NTPase/Helicase Suv3 (delta1-159) in presence of ATP adjusted to 4.2 uM and 4.7 pM of DNA substrate; format: functional; summary of the method: as §1
[4] = system: West Nile virus; test: Tested for inhibition against Helicase activity of west nile virus (WNV) in presence of ATP adjusted to 9.5 uM and 4.7 pM of DNA substrate; format: functional; summary of the method: as §1
[5] = system: Hepatitis C virus; test: Tested for inhibition against Helicase activity of hepatitis C virus (HCV) in presence of ATP adjusted to 105 uM and 4.7 pM of RNA duplex substrate; format: functional, Hepacivirus hominis; summary of the method: as §1
[6] = system: Japanese encephalitis virus; test: Tested for inhibition against Helicase activity of Japanese encephalitis virus (JEV) in presence of ATP adjusted to 235 uM and 4.7 pM of RNA duplex substrate; format: functional; summary of the method: as §1
[7] = Tested for inhibition against Helicase activity of human NTPase/Helicase Suv3 (delta1-159) in presence of ATP adjusted to 4.2 uM and 4.7 pM of RNA duplex substrate; format: functional; summary of the method: as §1
[8] = system: West Nile virus; test: Tested for inhibition against Helicase activity of west nile virus (WNV) in presence of ATP adjusted to 9.5 uM and 4.7 pM of RNA duplex substrate; format: functional; summary of the method: as §1
[9] = system: Hepatitis C virus; test: Tested for activating effect of hepatitis C virus (HCV) in presence of ATP adjusted to 105 uM and 4.7 pM of DNA substrate; format: functional, Hepacivirus hominis; summary of the method: as §1
[10] = system: West Nile virus; test: Tested for activating effect of west nile virus (WNV) in presence of ATP adjusted to […] and 4.7 pM of DNA substrate; format: functional
[11] = system: Hepatitis C virus; test: Tested for inhibition against 1.05 nM ATPase activity of hepatitis C virus (HCV) in presence of ATP adjusted to 1*10e-5 of Km of enzyme; format: functional, Hepacivirus hominis
Summary of the method: (§2)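 ATPase assay measuring 33Pi released from [γ-33P]ATP. Enzymes were 2 pmol WNV, 0.5 pmol HCV, 4 pmol JEV or 0.2 pmol Suv3(Δ1–159). The reaction ran in pH 7.5 Tris with 2 mM MgCl2 and 0.1 mg/mL BSA for 30 min at 30 °C and was stopped with activated charcoal; supernatant was scintillation-counted.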

[12] = system: Hepatitis C virus; test: Tested for inhibition against 1.05 nM ATPase activity of hepatitis C virus (HCV) in presence of ATP adjusted to 1*10e-4 of Km of enzyme; format: functional, Hepacivirus hominis; summary of the method: as §2
[13] = system: Japanese encephalitis virus; test: Tested for inhibition against 2.35 nM ATPase activity of Japanese encephalitis virus (JEV) in presence of ATP adjusted to 1*10e-5 of Km of enzyme; format: functional; summary of the method: as §2
[14] = system: Japanese encephalitis virus; test: Tested for inhibition against […] ATPase activity of Japanese encephalitis virus (JEV) in presence of ATP adjusted to 1*10e-4 of Km of enzyme; format: functional; summary of the method: as §2
[15] = Tested for inhibition against 42 nM ATPase activity of human NTPase/Helicase Suv3 (delta1-159) in presence of ATP adjusted to 1*10e-5 of Km of enzyme; format: functional; summary of the method: as §2
[16] = Tested for inhibition against 42 pM ATPase activity of human NTPase/Helicase Suv3 (delta1-159) in presence of ATP adjusted to 1*10e-4 of Km of enzyme; format: functional; summary of the method: as §2
[17] = system: West Nile virus; test: Tested for inhibition against 95 pM ATPase activity of west nile virus (WNV) in presence of ATP adjusted to 1*10e-5 of Km of enzyme; format: functional; summary of the method: as §2
[18] = system: West Nile virus; test: Tested for inhibition against 95 pM ATPase activity of west nile virus (WNV) in presence of ATP adjusted to 1*10e-4 of Km of enzyme; format: functional; summary of the method: as §2
[19] = system: Hepatitis B virus; test: Tested for inhibition against […] in cultured human hepatoblastoma 2.2.15 cells; format: functional, organism-based; conditions: HepG2 2.2.15
[20] = system: Flavivirus; test: Tested for inhibition against Flaviviridae NTPase/helicase (NTPase/helicase Non structural protein 3); format: functional; conditions: Orthoflavivirus
[21] = Antimeasles activity determined; format: functional
[22] = system: Human rhinovirus sp.; test: Antirhino activity determined; format: functional, organism-based

| SMILES | IC50 [1] | IC50 [2] | IC50 [3] | IC50 [4] | IC50 [5] | IC50 [6] | IC50 [7] | IC50 [8] | further results |
| --- | --- | --- | --- | --- | --- | --- | --- | --- | --- |
| CO[C@@H]1[C@H](O)[C@@H](CO)O[C@H]1n1cnc2c(=O)[nH][nH]c(=O)c21 | 450 µM | > 500 µM | > 500 µM | 30 µM |  |  |  |  |  |
| NC1=NC(=O)C2C(N=CN2COCCO)C(=O)N1 (centres undefined) | > 500 µM | > 500 µM |  | > 500 µM |  |  |  |  |  |
| NC1=NC(=O)C2C(N=CN2COCCOCc2ccccc2)C(=O)N1 (centres undefined) | 11 µM | 150 µM | 5 µM | 5.7 µM | 5.5 µM | > 500 µM | 6 µM | 3.3 µM |  |
| O=C1NC2C(N=CN2Cc2ccccc2)C(=O)N(Cc2ccccc2)N1 (centres undefined) | > 500 µM | > 500 µM | > 500 µM | 3.5 µM | > 500 µM | > 500 µM | > 500 µM | > 500 µM |  |
| NC1=NC(=O)C2C(N=CN2[C@H]2O[C@H](CO)[C@@H](O)[C@H]2O)C(=O)N1 (some centres undefined) |  | > 500 µM | > 500 µM |  | 12 µM | 4.5 µM | 3.5 µM | 220 µM | ED200 [9]: 150 µM; ED200 [10]: 60 µM |
| Nc1nc(=O)c2c(ncn2[C@@H]2C[C@H](O)[C@@H](CO)O2)c(=O)[nH]1 | 7 µM | 13 µM | 28 µM | 25 µM | > 500 µM | 2 µM | 150 µM | 5.7 µM |  |
| CO[C@@H]1[C@H](O)[C@@H](CO)O[C@H]1n1cnc2c(=O)[nH]c(N)nc(=O)c21 |  | > 500 µM | > 500 µM | > 500 µM |  |  |  |  | ED200 [9]: 350 µM |
| NC1=NC(=O)C2N=CNC2C(=O)N1 (centres undefined) | > 500 µM | > 500 µM |  | > 500 µM | 200 µM | > 500 µM | 500 µM | 220 µM |  |
| O=C1NC2N=CNC2C(=O)N(Cc2ccccc2)N1 (centres undefined) | > 500 µM | > 500 µM | > 500 µM | 1.3 µM | > 500 µM | > 500 µM | > 500 µM | > 500 µM |  |
| NC1=NC(=O)C2C(N=CN2CCOCP(=O)(O)O)C(=O)N1 (centres undefined) | 200 µM | > 500 µM | > 500 µM | 500 µM |  |  |  |  |  |
| O=C1NNC(=O)C2C(N=CN2C2O[C@H](COP(=O)(O)OP(=O)(O)OP(=O)(O)O)[C@@H](O)[C@H]2O)N1 (some centres undefined) |  |  |  |  |  |  |  |  | IC50 [11]: 1.5 µM; Ki [12]: 1.7 µM; IC50 [13]: 40 µM; Ki [14]: 15 µM; IC50 [15]: 125 µM; Ki [16]: 45 µM; IC50 [17]: 4 µM; Ki [18]: 2.9 µM |
| N=C1N=C(N)N=C(N)C2N=CN(C3O[C@@H](COP(=O)(O)OP(=O)(O)OP(=O)(O)O)[C@H](O)[C@@H]3O)C12 (some centres undefined) |  |  |  |  |  |  |  |  | IC50 [11]: 0.55 µM; Ki [12]: 0.2 µM; IC50 [13]: 12 µM; Ki [14]: 3.5 µM; IC50 [15]: 40 µM; Ki [16]: 15 µM; IC50 [17]: 0.15 µM; Ki [18]: 0.38 µM |
| N=C1N=C(N)N=C(N)C2N=CN(C3O[C@@H](CO)[C@H](O)[C@@H]3O)C12 (some centres undefined) | > 500 µM | > 500 µM | > 500 µM | > 500 µM |  |  |  |  |  |
| NC1=NC(=O)C2C(N=CN2[C@@H]2O[C@H](CO)C(O)[C@H]2O)C(=O)N1 (single isomer, unassigned) |  |  |  |  |  |  |  |  | IC50 [19]: 0.13 µM; IC50 [20]: > 500 µM |
| NC1=NC(=O)C2C(N=CN2[C@H]2CC(O)[C@@H](CO)O2)C(=O)N1 (single isomer, unassigned) |  | > 500 µM | > 500 µM | > 500 µM |  |  |  |  | ED200 [9]: 100 µM |
| NC1=NC(=O)C2C(N=C(c3ccccc3)N2C2O[C@H](CO)C(O)[C@H]2O)C(=O)N1 (single isomer, unassigned) |  |  |  |  |  |  |  |  | IC50 [21]: 0.5 µM; IC50 [22]: 6.7 µM |
| O=C1NNC(=O)C2C(N=CN2C2O[C@H](CO)C(O)[C@H]2O)N1 (single isomer, unassigned) | > 500 µM | > 500 µM | > 500 µM | > 500 µM |  |  |  |  |  |
